Data: ChEMBL document CHEMBL3734652, “Pyrrolo[3,4-c]pyridine-1,3(2H)-diones: A Novel Antimycobacterial Class Targeting Mycobacterial Respiration” (J Med Chem, 2015)
Values after ≈ are worked out from the molar mass of the structure shown.

Experiments:
[1] = test system: Mycobacterium tuberculosis; test: Antimicrobial activity against Mycobacterium tuberculosis deltacydKO/A317T mutant under GAST/Fe medium assessed as growth inhibition after 14 days by alamar blue assay; format: functional
Summary of the method: (§1)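 Broth microdilution in GAST/Fe medium against fully virulent Mtb H37RvMa or its derived strains (cytochrome bd oxidase deletion ΔcydKO; qcrB Ala317Thr point mutant). Plates were incubated 14 days, growth was read by Alamar Blue, and MIC90 was taken as the potency value.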

[2] = test system: Mycobacterium tuberculosis; test: Antimicrobial activity against Mycobacterium tuberculosis deltacydKO mutant under GAST/Fe medium assessed as growth inhibition after 14 days by alamar blue assay; format: functional; summary of the method: as §1

Row | SMILES | MIC90 [1] [µM] | MIC90 [2] [µM]
1 | CCOC(=O)c1nc(C)c2c(c1N)C(=O)N(Cc1ccccc1)C2=O | >10 | 0.019 (≈ 0.00645 µg/mL)
2 | Cc1noc(-c2nc(C)c3c(c2N)C(=O)N(Cc2cccc(OC(F)(F)F)c2)C3=O)n1 | >10 | <0.019
3 | Cc1nc(C(=O)OC2CC2)c(N)c2c1C(=O)N(Cc1ccccc1)C2=O | >10 | 0.039 (≈ 0.0137 µg/mL)
4 | COc1cccc(CN2C(=O)c3c(C)nc(-c4nc(C)no4)c(N)c3C2=O)c1 | >10 | 0.039 (≈ 0.0148 µg/mL)
5 | CCOC(=O)c1nc(C)c2c(c1N)C(=O)N(Cc1ccccc1)C2O (configuration not stated) | >10 | 0.019 (≈ 0.00649 µg/mL)
6 | Cc1noc(-c2nc(C)c3c(c2N)C(=O)N(Cc2cccc(Cl)c2)C3=O)n1 | >10 | <0.019
